Measured values from ChEMBL document CHEMBL3351460, “Structure-Metabolism Relationships in the Glucuronidation of d-Amino Acid Oxidase Inhibitors” (ACS Med Chem Lett, 2014).

Tests used:
[1] = Plasma clearance in CD1 mouse at 30 mg/kg, po and 10 mg/kg, iv; assay type: ADME, organism-based
[2] = Drug metabolism in rat liver microsomes assessed as glucuronidation of compound measured as compound remaining after 30 mins by LC/MS analysis; assay type: ADME; conditions: read-out: Stability
Method in brief: (§1)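 Liver microsomes (mouse or rat), 0.5 mg protein/mL, incubated at 37 °C with UDPGA (2 mM) as cofactor for glucuronidation. Parent compound remaining was quantified after 30 and 60 min and expressed as % remaining.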

[3] = Drug metabolism in rat liver microsomes assessed as glucuronidation of compound measured as compound remaining after 60 mins by LC/MS analysis; assay type: ADME; conditions: read-out: Stability; method in brief: as §1
[4] = Drug metabolism in mouse liver microsomes assessed as glucuronidation of compound measured as compound remaining after 60 mins by LC/MS analysis; assay type: ADME; conditions: read-out: Stability; method in brief: as §1
[5] = Drug metabolism in mouse liver microsomes assessed as glucuronidation of compound measured as compound remaining after 30 mins by LC/MS analysis; assay type: ADME; conditions: read-out: Stability; method in brief: as §1
[6] = Drug metabolism in human liver microsomes assessed as glucuronidation of compound measured as compound remaining after 60 mins by LC/MS analysis; assay type: ADME; conditions: read-out: Stability
Method in brief: (§2)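 Human liver microsomes (0.5 mg protein/mL) incubated with compound at 37 °C in the presence of UDPGA (2 mM), with a UDPGA-free control incubation. Remaining parent compound quantified after 30 and 60 min and expressed as % remaining.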

[7] = Oral bioavailability in CD1 mouse at 30 mg/kg; assay type: ADME, organism-based; conditions: in vivo
[8] = Drug metabolism in human liver microsomes assessed as glucuronidation of compound measured as compound remaining after 30 mins by LC/MS analysis; assay type: ADME; conditions: read-out: Stability; method in brief: as §2
D-amino-acid oxidase = D-amino-acid oxidase (Homo sapiens, UniProt P14920); assay: Inhibition of human D-amino acid oxidase
Sequence of D-amino-acid oxidase (P14920 whole entry): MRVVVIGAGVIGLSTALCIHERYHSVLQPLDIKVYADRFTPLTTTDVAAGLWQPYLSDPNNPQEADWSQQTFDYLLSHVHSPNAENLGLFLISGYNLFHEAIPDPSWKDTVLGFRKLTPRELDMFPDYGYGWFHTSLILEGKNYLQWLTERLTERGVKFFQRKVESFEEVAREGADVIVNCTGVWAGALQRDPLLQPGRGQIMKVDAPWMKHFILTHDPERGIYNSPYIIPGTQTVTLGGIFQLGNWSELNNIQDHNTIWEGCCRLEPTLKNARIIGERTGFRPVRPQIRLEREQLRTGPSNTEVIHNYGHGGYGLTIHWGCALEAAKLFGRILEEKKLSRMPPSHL

Compound | remaining at 1 h [4] | remaining at 0.5 h [5] | also measured
O=c1[nH]nc(CCc2cc(F)cc(F)c2)cc1O | 59% | 77% | clearance [1]: 39 mL/min/kg; remaining at 0.5 h [2]: 69%; remaining at 1 h [3]: 51%; remaining at 1 h [6]: 62%; bioavailability [7]: 31%; remaining at 0.5 h [8]: 81%
O=c1[nH]c2ccccc2cc1O | < 1% | < 1% | –
O=c1[nH]c2cccc(Cl)c2cc1O | < 1% | < 1% | remaining at 0.5 h [2]: < 1%; remaining at 1 h [3]: < 1%
Oc1noc2cc(Cl)ccc12 | 33% | 58% | –
O=c1[nH]c2cc(F)ccc2cc1O | < 1% | < 1% | remaining at 0.5 h [2]: < 1%; remaining at 1 h [3]: < 1%
O=c1[nH]cc(CCc2ccccc2)cc1O | 3% | 5% | –
O=c1oc2ccccc2cc1O [3-HYDROXYCOUMARIN] | < 1% | < 1% | –
O=c1[nH]c2c(F)cc(F)cc2n1O | < 1% | < 1% | –
O=C(O)c1cc(CCc2ccc(Cl)cc2)n[nH]1 | 102% | 103% | IC50 (D-amino-acid oxidase): < 1 µM
Cc1cc(C(=O)O)n[nH]1 | 78% | 92% | –
O=c1cc(CSc2ccc(Cl)c(Cl)c2)occ1O | 5% | 20% | –
O=C(O)c1cc2sccc2[nH]1 | 100% | 98% | –
